According to ChEMBL document CHEMBL1212840, “Lysine N(epsilon)-trimethylation, a tool for improving the selectivity of antimicrobial peptides” (J Med Chem, 2010):
Square brackets hold non-standard residues; d marks the D form. Peptide text beside a SMILES is read from it. Lys(Me3) = C[N+](C)(C)CCCC[C@H](N)C(=O)O

How the values were obtained:
[1] = Selectivity index, ratio of HC50 for sheep erythrocyte to MIC50 for Staphylococcus aureus CECT 240; type: functional
[2] = Selectivity index, ratio of IC50 for sheep erythrocyte to LC50 for Leishmania pifanoi MHOM/VE/60/LTrod amastigotes
Summary of the method: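 SI = HC50/LC50. HC50 comes from sheep erythrocytes (2 × 10^7 cells/mL in Hank's, 4 h, 37 °C, hemoglobin at 550 nm, 0.1% Triton X-100 as full lysis). For LC50, L. pifanoi axenic amastigotes at 2 × 10^7/mL in Hank's + 20 mM glucose get peptide for 4 h at 32 °C. An aliquot is then regrown in complete medium for 96 h at 32 °C.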

[3] = Selectivity index, ratio of HC50 for sheep erythrocyte to MIC50 for Acinetobacter baumannii ATCC 19606 ATCC 19606; type: functional
Leishmania pifanoi [4] = assay: Antileishmanial activity against Leishmania pifonoi MHOM/VE/60/LTrod promastigotes after 72 hrs by MTT assay; type: functional, organism-based
[5] = Selectivity index, ratio of IC50 for sheep erythrocyte to LC50 for Leishmania donovani MHOM/SD/001S-2D promastigotes
Summary of the method: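 SI = HC50/LC50. For HC50, washed sheep erythrocytes at 2 × 10^7 cells/mL in Hank's are exposed to peptide for 4 h at 37 °C. Hemoglobin in the supernatant is read at 550 nm; 0.1% Triton X-100 gives full lysis, and HC50 is 50% release.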

Leishmania pifanoi [6] = assay: Antileishmanial activity against Leishmania pifonoi MHOM/VE/60/LTrod amastigotes after 4 hrs by MTT assay
Acinetobacter baumannii = assay: Antimicrobial activity against Acinetobacter baumannii ATCC 19606 ATCC 19606 by turbidimetry; type: functional
Leishmania donovani [7] = assay: Antileishmanial activity against Leishmania donovani MHOM/SD/001S-2D promastigotes after 72 hrs by MTT assay; type: functional, organism-based
Summary of the method: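 L. donovani promastigotes (strain MHOM/SD/00/1S-2D) are harvested at late exponential phase and washed in Hank's + 20 mM D-glucose, pH 7.2. They are treated with peptide at 2 × 10^7 parasites/mL for 4 h at 26 °C. A 20 μL aliquot then goes into complete medium for 72 h at 26 °C to let survivors proliferate. LC50 is 50% inhibition of proliferation. Triplicates, repeated at least twice.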

Staphylococcus aureus = assay: Antimicrobial activity against Staphylococcus aureus CECT 240 by turbidimetry; type: functional
Leishmania donovani [8] = assay: Antileishmanial activity against Leishmania donovani MHOM/SD/001S-2D promastigotes after 4 hrs by MTT assay
[9] = Toxicity in sheep erythrocyte assessed as hemolysis; type: cell-based, Ovis aries; conditions: sheep erythrocytes
Summary of the method: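 Washed sheep erythrocytes at 2 107 cells/mL in Hank's medium were exposed to peptide for 4 h at 37 °C, then spun (5 min, 4 °C). Hemoglobin in the supernatant was read at 550 nm. HC50 is the peptide concentration releasing 50% of the hemoglobin freed by 0.1% Triton X-100.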

Compound | Selectivity Index [1] | Selectivity Index [2] | Selectivity Index [3] | LC50 (Leishmania pifanoi [4]) [µM] | Selectivity Index [5] | IC50 (Leishmania pifanoi [6]) [µM] | MIC50 (Acinetobacter baumannii) [µM] | LC50 (Leishmania donovani [7]) [µM] | MIC50 (Staphylococcus aureus) [µM] | IC50 (Leishmania donovani [8]) [µM] | HC50 [9] [µM]
CC[C@H](C)[C@H](NC(=O)[C@H](CCCCN)NC(=O)[C@H](CCCCN)NC(=O)[C@H](Cc1ccccc1)NC(=O)[C@H](CC(C)C)NC(=O)[C@H](CCCCN)NC(=O)[C@H](Cc1c[nH]c2ccccc12)NC(=O)[C@@H](N)CCCCN)C(=O)NCC(=O)N[C@@H](C)C(=O)N[C@H](C(=O)N[C@@H](CC(C)C)C(=O)N[C@@H](CCCC[N+](C)(C)C)C(=O)N[C@H](C(=O)N[C@@H](CC(C)C)C(N)=O)C(C)C)C(C)C.[Cl-] (H-KWKLFKKIGAVL[Lys(Me3)]VL-NH2) | 35.8 | 13.5 | 74.9 | 11.6 | 63 | 10.1 | 2.1 | 2.5 | 4.4 | 3.5 | 157
CC[C@H](C)[C@H](NC(=O)[C@H](CCCC[N+](C)(C)C)NC(=O)[C@H](CCCC[N+](C)(C)C)NC(=O)[C@H](Cc1ccccc1)NC(=O)[C@H](CC(C)C)NC(=O)[C@H](CCCC[N+](C)(C)C)NC(=O)[C@H](Cc1c[nH]c2ccccc12)NC(=O)[C@@H](N)CCCC[N+](C)(C)C)C(=O)NCC(=O)N[C@@H](C)C(=O)N[C@H](C(=O)N[C@@H](CC(C)C)C(=O)N[C@@H](CCCC[N+](C)(C)C)C(=O)N[C@H](C(=O)N[C@@H](CC(C)C)C(N)=O)C(C)C)C(C)C (H-[Lys(Me3)]W[Lys(Me3)]LF[Lys(Me3)][Lys(Me3)]IGAVL[Lys(Me3)]VL-NH2) |  |  |  | > 50 |  | > 50 | > 30 | > 50 | > 30 | > 50 | > 200
CC[C@H](C)[C@H](NC(=O)[C@H](CCCC[N+](C)(C)C)NC(=O)[C@H](CCCCN)NC(=O)[C@H](Cc1ccccc1)NC(=O)[C@H](CC(C)C)NC(=O)[C@H](CCCCN)NC(=O)[C@H](Cc1c[nH]c2ccccc12)NC(=O)[C@@H](N)CCCCN)C(=O)NCC(=O)N[C@@H](C)C(=O)N[C@H](C(=O)N[C@@H](CC(C)C)C(=O)N[C@@H](CCCCN)C(=O)N[C@H](C(=O)N[C@@H](CC(C)C)C(N)=O)C(C)C)C(C)C.[Cl-] (H-KWKLFK[Lys(Me3)]IGAVLKVL-NH2) | 22.8 | 13.5 | 86.3 | 12.1 | 71.3 | 11.4 | 1.9 | 2.3 | 7.2 | 3.7 | 164
CC[C@H](C)[C@H](NC(=O)[C@H](CCCCN)NC(=O)[C@H](CCCCN)NC(=O)[C@H](Cc1ccccc1)NC(=O)[C@H](CC(C)C)NC(=O)[C@H](CCCC[N+](C)(C)C)NC(=O)[C@H](Cc1c[nH]c2ccccc12)NC(=O)[C@@H](N)CCCCN)C(=O)NCC(=O)N[C@@H](C)C(=O)N[C@H](C(=O)N[C@@H](CC(C)C)C(=O)N[C@@H](CCCCN)C(=O)N[C@H](C(=O)N[C@@H](CC(C)C)C(N)=O)C(C)C)C(C)C.[Cl-] (H-KW[Lys(Me3)]LFKKIGAVLKVL-NH2) | 35.7 | 10.4 | 50.3 | 8.2 | 27.6 | 9.4 | 1.7 | 3.1 | 2.4 | 3.3 | 85.6
CC[C@H](C)[C@H](NC(=O)[C@H](CCCCN)NC(=O)[C@H](CCCC[N+](C)(C)C)NC(=O)[C@H](Cc1ccccc1)NC(=O)[C@H](CC(C)C)NC(=O)[C@H](CCCCN)NC(=O)[C@H](Cc1c[nH]c2ccccc12)NC(=O)[C@@H](N)CCCCN)C(=O)NCC(=O)N[C@@H](C)C(=O)N[C@H](C(=O)N[C@@H](CC(C)C)C(=O)N[C@@H](CCCCN)C(=O)N[C@H](C(=O)N[C@@H](CC(C)C)C(N)=O)C(C)C)C(C)C.[Cl-] (H-KWKLF[Lys(Me3)]KIGAVLKVL-NH2) | 34.3 | 9.6 | 112.2 | 16.3 | 92.7 | 13.4 | 1.4 | 1.7 | 4.6 | 3.7 | 158
CC[C@H](C)[C@H](NC(=O)[C@H](CCCCN)NC(=O)[C@H](CCCCN)NC(=O)[C@H](Cc1ccccc1)NC(=O)[C@H](CC(C)C)NC(=O)[C@H](CCCCN)NC(=O)[C@H](Cc1c[nH]c2ccccc12)NC(=O)[C@@H](N)CCCC[N+](C)(C)C)C(=O)NCC(=O)N[C@@H](C)C(=O)N[C@H](C(=O)N[C@@H](CC(C)C)C(=O)N[C@@H](CCCCN)C(=O)N[C@H](C(=O)N[C@@H](CC(C)C)C(N)=O)C(C)C)C(C)C.[Cl-] (H-[Lys(Me3)]WKLFKKIGAVLKVL-NH2) | 22.7 | 12 | 59.4 | 6.4 | 27.6 | 6 | 1.3 | 2.8 | 3.4 | 3.9 | 77.2
CC[C@H](C)[C@H](NC(=O)[C@H](CCCCN)NC(=O)[C@H](CCCC[N+](C)(C)C)NC(=O)[C@H](Cc1ccccc1)NC(=O)[C@H](CC(C)C)NC(=O)[C@H](CCCC[N+](C)(C)C)NC(=O)[C@H](Cc1c[nH]c2ccccc12)NC(=O)[C@@H](N)CCCCN)C(=O)NCC(=O)N[C@@H](C)C(=O)N[C@H](C(=O)N[C@@H](CC(C)C)C(=O)N[C@@H](CCCCN)C(=O)N[C@H](C(=O)N[C@@H](CC(C)C)C(N)=O)C(C)C)C(C)C.[Cl-].[Cl-] (H-KW[Lys(Me3)]LF[Lys(Me3)]KIGAVLKVL-NH2) | 18.9 | 7.1 | 58.6 | 16.5 | 17.4 | 7.4 | 2 | 6.7 | 6.2 | 5.1 | 117
CC[C@H](C)[C@H](NC(=O)[C@H](CCCCN)NC(=O)[C@H](CCCCN)NC(=O)[C@H](Cc1ccccc1)NC(=O)[C@H](CC(C)C)NC(=O)[C@H](CCCC[N+](C)(C)C)NC(=O)[C@H](Cc1c[nH]c2ccccc12)NC(=O)[C@@H](N)CCCC[N+](C)(C)C)C(=O)NCC(=O)N[C@@H](C)C(=O)N[C@H](C(=O)N[C@@H](CC(C)C)C(=O)N[C@@H](CCCCN)C(=O)N[C@H](C(=O)N[C@@H](CC(C)C)C(N)=O)C(C)C)C(C)C.[Cl-].[Cl-] (H-[Lys(Me3)]W[Lys(Me3)]LFKKIGAVLKVL-NH2) | 13.1 | 4.2 | 30 | 24.8 | 6.7 | 16.2 | 3.5 | 15.5 | 8 | 12.8 | 105
H-KWKLFKKIGAVLKVL-NH2 | 13.8 | 8.9 | 36.5 | 4.5 | 26.8 | 4.3 | 1.1 | 1.5 | 2.9 | 1.8 | 40.2
